Laboratory results from ChEMBL document CHEMBL1152472, “AdeIJK, a resistance-nodulation-cell division pump effluxing multiple antibiotics in Acinetobacter baumannii” (2008).
In brackets after ≈: the same amount, converted by molar mass.

Tests used:
Acinetobacter baumannii [1] = test: Antimicrobial activity against Acinetobacter baumannii BM4454 isolated from patient with urinary tract infection by E test; assay type: functional; conditions: BM4454, Urine
Method in brief: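 MIC read by E-test strip on solid medium against the multiresistant AdeABC-overexpressing urinary isolate. Strains were grown at 37°C in brain heart infusion or LB.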

Acinetobacter baumannii [2] = test: Antimicrobial activity against Acinetobacter baumannii BM4652 expressing adeABC adeIJK double mutant isolated from patient with urinary tract infection by E test; assay type: functional; conditions: BM4652, Urine
Method in brief: (§1)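 MICs determined on solid medium (Mueller-Hinton agar) by E-test. The strains are deletion-insertion derivatives of multiresistant urinary isolate BM4454 that lack adeIJK, adeABC or both. Strains were grown at 37°C in brain heart infusion broth or agar or in LB.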

Acinetobacter baumannii [3] = test: Antimicrobial activity against Acinetobacter baumannii BM4579 expressing deltaadeIJK genes isolated from patient with urinary tract infection by E test; assay type: functional; conditions: BM4579, Urine; method in brief: as §1
Acinetobacter baumannii [4] = test: Antimicrobial activity against Acinetobacter baumannii BM4652 expressing adeIJK genes with pAT807 isolated from patient with urinary tract infection by E test; assay type: functional; conditions: BM4652, Urine
Method in brief: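 E-test MIC on solid medium, with 0.005 mM IPTG added to induce adeIJK carried on plasmid pAT807 in the ΔadeIJK host. Growth was at 37°C.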

Acinetobacter baumannii [5] = test: Antimicrobial activity against Acinetobacter baumannii BM4651 expressing deltaadeABC genes isolated from patient with urinary tract infection by E test; conditions: BM4651, Urine
Acinetobacter baumannii [6] = test: Antimicrobial activity against Acinetobacter baumannii BM4579 expressing adeIJK genes with pAT807 isolated from patient with urinary tract infection by E test; conditions: BM4579, Urine
Acinetobacter baumannii [7] = test: Antimicrobial activity against Acinetobacter baumannii BM4454 isolated from patient with urinary tract infection by agar dilution method; assay type: functional; conditions: BM4454, Urine
Method in brief: (§2)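 MIC by agar dilution, the method used for ticarcillin and SDS. Strains were grown at 37°C in brain heart infusion or LB.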

Acinetobacter baumannii [8] = test: Antimicrobial activity against Acinetobacter baumannii BM4652 expressing adeABC adeIJK double mutant isolated from patient with urinary tract infection by agar dilution method; assay type: functional; conditions: BM4652, Urine
Method in brief: (§3)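 MICs determined by agar dilution on Mueller-Hinton agar with 10^4 CFU/spot; this method was used for ticarcillin and SDS. The strains are ΔadeIJK or ΔadeABC ΔadeIJK deletion-insertion derivatives of urinary isolate BM4454, grown at 37°C in brain heart infusion or LB medium.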

Acinetobacter baumannii [9] = test: Antimicrobial activity against Acinetobacter baumannii BM4652 expressing adeIJK genes with pAT807 isolated from patient with urinary tract infection by agar dilution method; assay type: functional; conditions: BM4652, Urine
Method in brief: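 Agar-dilution MIC (ticarcillin, SDS), with 0.005 mM IPTG added to induce plasmid pAT807-borne adeIJK in the ΔadeIJK background. Growth was at 37°C.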

Acinetobacter baumannii [10] = test: Antimicrobial activity against Acinetobacter baumannii BM4579 expressing deltaadeIJK genes isolated from patient with urinary tract infection by agar dilution method; assay type: functional; conditions: BM4579, Urine; method in brief: as §3
Acinetobacter baumannii [11] = test: Antimicrobial activity against Acinetobacter baumannii BM4579 expressing adeIJK genes with pAT807 isolated from patient with urinary tract infection by E test; assay type: functional; conditions: BM4579, Urine, in the assay text read “agar dilution method” for “E test”
Acinetobacter baumannii [12] = test: Antimicrobial activity against Acinetobacter baumannii BM4651 expressing deltaadeIJK genes isolated from patient with urinary tract infection by agar dilution method; assay type: functional; conditions: BM4651, Urine, in the assay text read “deltaadeABC” for “deltaadeIJK”; method in brief: as §2

CC[C@H]1OC(=O)[C@H](C)[C@@H](O[C@H]2C[C@@](C)(OC)[C@@H](O)[C@H](C)O2)[C@H](C)[C@@H](O[C@@H]2O[C@H](C)C[C@H](N(C)C)[C@H]2O)[C@](C)(O)C[C@@H](C)C(=O)[C@H](C)[C@@H](O)[C@]1(C)O [ERYTHROMYCIN]
MIC (Acinetobacter baumannii [1]): 12 µg/mL (≈ 16.4 µM) | MIC (Acinetobacter baumannii [2]): 1.5 µg/mL (≈ 2.04 µM) | MIC (Acinetobacter baumannii [3]): 8 µg/mL (≈ 10.9 µM) | MIC (Acinetobacter baumannii [4]): 3 µg/mL (≈ 4.09 µM) | MIC (Acinetobacter baumannii [5]): 4 µg/mL (≈ 5.45 µM) | MIC (Acinetobacter baumannii [6]): 12 µg/mL (≈ 16.4 µM)

CN(C)[C@@H]1C(O)=C(C(N)=O)C(=O)[C@@]2(O)C(O)=C3C(=O)c4c(O)cccc4[C@@](C)(O)[C@H]3C[C@@H]12 [TETRACYCLINE]
MIC (Acinetobacter baumannii [1]): 48 µg/mL (≈ 108 µM) | MIC (Acinetobacter baumannii [2]): 0.5 µg/mL (≈ 1.13 µM) | MIC (Acinetobacter baumannii [3]): 4 µg/mL (≈ 9 µM) | MIC (Acinetobacter baumannii [4]): 0.75 µg/mL (≈ 1.69 µM) | MIC (Acinetobacter baumannii [5]): 8 µg/mL (≈ 18 µM) | MIC (Acinetobacter baumannii [6]): 6 µg/mL (≈ 13.5 µM)

COc1c(N2C[C@@H]3CCCN[C@@H]3C2)c(F)cc2c(=O)c(C(=O)O)cn(C3CC3)c12 [MOXIFLOXACIN]
MIC (Acinetobacter baumannii [1]): 12 µg/mL (≈ 29.9 µM) | MIC (Acinetobacter baumannii [2]): 0.5 µg/mL (≈ 1.25 µM) | MIC (Acinetobacter baumannii [3]): 12 µg/mL (≈ 29.9 µM) | MIC (Acinetobacter baumannii [5]): 3 µg/mL (≈ 7.47 µM) | MIC (Acinetobacter baumannii [6]): 16 µg/mL (≈ 39.9 µM)

C[C@H]1COc2c(N3CCN(C)CC3)c(F)cc3c(=O)c(C(=O)O)cn1c23.C[C@H]1COc2c(N3CCN(C)CC3)c(F)cc3c(=O)c(C(=O)O)cn1c23.O [LEVOFLOXACIN]
MIC (Acinetobacter baumannii [1]): 12 µg/mL | MIC (Acinetobacter baumannii [2]): 0.38 µg/mL | MIC (Acinetobacter baumannii [3]): 6 µg/mL | MIC (Acinetobacter baumannii [4]): 2 µg/mL | MIC (Acinetobacter baumannii [5]): 3 µg/mL

CC[C@H]1OC(=O)[C@H](C)[C@@H](O[C@H]2C[C@@](C)(OC)[C@@H](O)[C@H](C)O2)[C@H](C)[C@@H](O[C@@H]2O[C@H](C)C[C@H](N(C)C)[C@H]2O)[C@](C)(O)C[C@@H](C)CN(C)[C@H](C)[C@@H](O)[C@]1(C)O [AZITHROMYCIN]
MIC (Acinetobacter baumannii [1]): 96 µg/mL (≈ 128 µM) | MIC (Acinetobacter baumannii [2]): 1.5 µg/mL (≈ 2 µM) | MIC (Acinetobacter baumannii [3]): 96 µg/mL (≈ 128 µM) | MIC (Acinetobacter baumannii [4]): 24 µg/mL (≈ 32 µM) | MIC (Acinetobacter baumannii [5]): 1.5 µg/mL (≈ 2 µM) | MIC (Acinetobacter baumannii [6]): 96 µg/mL (≈ 128 µM)

CO[C@H]1/C=C/O[C@@]2(C)Oc3c(C)c(O)c4c(O)c(c(/C=N/N5CCN(C)CC5)c(O)c4c3C2=O)NC(=O)/C(C)=C\C=C\[C@H](C)[C@H](O)[C@@H](C)[C@@H](O)[C@@H](C)[C@H](OC(C)=O)[C@@H]1C [RIFAMPIN]
MIC (Acinetobacter baumannii [1]): 4 µg/mL (≈ 4.86 µM) | MIC (Acinetobacter baumannii [2]): 2 µg/mL (≈ 2.43 µM) | MIC (Acinetobacter baumannii [3]): 2 µg/mL (≈ 2.43 µM) | MIC (Acinetobacter baumannii [4]): 1.5 µg/mL (≈ 1.82 µM) | MIC (Acinetobacter baumannii [5]): 4 µg/mL (≈ 4.86 µM) | MIC (Acinetobacter baumannii [6]): 2 µg/mL (≈ 2.43 µM)

CC1(C)S[C@@H]2[C@H](NC(=O)[C@H](C(=O)O)c3ccsc3)C(=O)N2[C@H]1C(=O)O [TICARCILLIN]
MIC (Acinetobacter baumannii [7]): 8 µg/mL (≈ 20.8 µM) | MIC (Acinetobacter baumannii [8]): 1 µg/mL (≈ 2.6 µM) | MIC (Acinetobacter baumannii [9]): > 256 µg/mL | MIC (Acinetobacter baumannii [10]): 1 µg/mL (≈ 2.6 µM) | MIC (Acinetobacter baumannii [11]): > 256 µg/mL | MIC (Acinetobacter baumannii [12]): 8 µg/mL (≈ 20.8 µM)

CO/N=C(\C(=O)N[C@@H]1C(=O)N2C(C(=O)O)=C(COC(C)=O)CS[C@H]12)c1csc(N)n1 [CEFOTAXIME]
MIC (Acinetobacter baumannii [1]): 8 µg/mL (≈ 17.6 µM) | MIC (Acinetobacter baumannii [2]): 1.5 µg/mL (≈ 3.29 µM) | MIC (Acinetobacter baumannii [3]): 1.5 µg/mL (≈ 3.29 µM) | MIC (Acinetobacter baumannii [4]): 0.25 µg/mL (≈ 0.549 µM) | MIC (Acinetobacter baumannii [5]): 8 µg/mL (≈ 17.6 µM) | MIC (Acinetobacter baumannii [6]): 3 µg/mL (≈ 6.59 µM)

CCC[C@@H]1C[C@@H](C(=O)N[C@@H]([C@H]2O[C@H](SC)[C@H](O)[C@@H](O)[C@H]2O)[C@H](C)Cl)N(C)C1 [CLINDAMYCIN]
MIC (Acinetobacter baumannii [1]): > 256 µg/mL | MIC (Acinetobacter baumannii [2]): 2 µg/mL (≈ 4.71 µM) | MIC (Acinetobacter baumannii [3]): 48 µg/mL (≈ 113 µM) | MIC (Acinetobacter baumannii [4]): 2 µg/mL (≈ 4.71 µM) | MIC (Acinetobacter baumannii [5]): > 256 µg/mL | MIC (Acinetobacter baumannii [6]): 48 µg/mL (≈ 113 µM)

CCn1cc(C(=O)O)c(=O)c2cc(F)c(N3CCN(C)CC3)cc21 [PEFLOXACIN]
MIC (Acinetobacter baumannii [1]): 48 µg/mL (≈ 144 µM) | MIC (Acinetobacter baumannii [2]): 4 µg/mL (≈ 12 µM) | MIC (Acinetobacter baumannii [3]): 24 µg/mL (≈ 72 µM) | MIC (Acinetobacter baumannii [4]): 12 µg/mL (≈ 36 µM) | MIC (Acinetobacter baumannii [5]): 24 µg/mL (≈ 72 µM) | MIC (Acinetobacter baumannii [6]): 48 µg/mL (≈ 144 µM)

CN(C)c1ccc(O)c2c1C[C@H]1C[C@H]3[C@H](N(C)C)C(O)=C(C(N)=O)C(=O)[C@@]3(O)C(O)=C1C2=O [MINOCYCLINE]
MIC (Acinetobacter baumannii [1]): 1.5 µg/mL (≈ 3.28 µM) | MIC (Acinetobacter baumannii [2]): 0.064 µg/mL (≈ 0.14 µM) | MIC (Acinetobacter baumannii [3]): 0.25 µg/mL (≈ 0.546 µM) | MIC (Acinetobacter baumannii [4]): 0.75 µg/mL (≈ 1.64 µM) | MIC (Acinetobacter baumannii [5]): 0.5 µg/mL (≈ 1.09 µM) | MIC (Acinetobacter baumannii [6]): 1 µg/mL (≈ 2.19 µM)

CN(C)c1cc(NC(=O)CNC(C)(C)C)c(O)c2c1C[C@H]1C[C@H]3[C@H](N(C)C)C(O)=C(C(N)=O)C(=O)[C@@]3(O)C(O)=C1C2=O [TIGECYCLINE]
MIC (Acinetobacter baumannii [1]): 4 µg/mL (≈ 6.83 µM) | MIC (Acinetobacter baumannii [2]): 0.047 µg/mL (≈ 0.0803 µM) | MIC (Acinetobacter baumannii [3]): 1.5 µg/mL (≈ 2.56 µM) | MIC (Acinetobacter baumannii [4]): 3 µg/mL (≈ 5.12 µM) | MIC (Acinetobacter baumannii [5]): 0.5 µg/mL (≈ 0.854 µM) | MIC (Acinetobacter baumannii [6]): 2 µg/mL (≈ 3.41 µM)

O=C(N[C@H](CO)[C@H](O)c1ccc([N+](=O)[O-])cc1)C(Cl)Cl [CHLORAMPHENICOL]
MIC (Acinetobacter baumannii [1]): 256 µg/mL (≈ 792 µM) | MIC (Acinetobacter baumannii [2]): 16 µg/mL (≈ 49.5 µM) | MIC (Acinetobacter baumannii [3]): 64 µg/mL (≈ 198 µM) | MIC (Acinetobacter baumannii [4]): 6 µg/mL (≈ 18.6 µM) | MIC (Acinetobacter baumannii [5]): 128 µg/mL (≈ 396 µM) | MIC (Acinetobacter baumannii [6]): 96 µg/mL (≈ 297 µM)

C[C@@H](O)[C@H]1C(=O)N2C(C(=O)O)=C(SCCNC=N)C[C@H]12 [IMIPENEM ANHYDROUS]
MIC (Acinetobacter baumannii [1]): 0.5 µg/mL (≈ 1.67 µM) | MIC (Acinetobacter baumannii [2]): 0.25 µg/mL (≈ 0.835 µM) | MIC (Acinetobacter baumannii [3]): 0.25 µg/mL (≈ 0.835 µM) | MIC (Acinetobacter baumannii [4]): 96 µg/mL (≈ 321 µM) | MIC (Acinetobacter baumannii [5]): 0.5 µg/mL (≈ 1.67 µM) | MIC (Acinetobacter baumannii [6]): 0.25 µg/mL (≈ 0.835 µM)
